Laboratory results published in publication PMC9727797 (Molecular Biology of the Cell, 2022).

Columns and labels:
KIF15-N420 [1] = target: T1, KIF15-N420 (Homo sapiens, UniProt Q9NS87); assay: ATP-dependent steady-state ATPase assay; format: biochemical; conditions: 30 μM compound, 3 μM microtubules, fit ± 95% confidence interval
T1 sequence (Q9NS87 1-420 limits assumed): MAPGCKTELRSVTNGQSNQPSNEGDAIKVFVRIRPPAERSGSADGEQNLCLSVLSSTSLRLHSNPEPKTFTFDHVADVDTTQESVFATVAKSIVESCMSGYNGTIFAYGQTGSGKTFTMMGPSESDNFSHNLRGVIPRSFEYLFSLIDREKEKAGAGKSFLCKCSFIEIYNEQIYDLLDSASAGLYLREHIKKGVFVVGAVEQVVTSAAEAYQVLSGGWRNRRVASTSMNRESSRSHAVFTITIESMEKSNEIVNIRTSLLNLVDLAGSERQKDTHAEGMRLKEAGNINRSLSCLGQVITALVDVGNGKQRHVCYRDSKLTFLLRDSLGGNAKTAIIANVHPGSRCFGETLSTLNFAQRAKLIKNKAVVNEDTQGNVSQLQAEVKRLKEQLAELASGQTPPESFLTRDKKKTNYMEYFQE
In short: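 KIF15-N420 ATPase measured by NADH-coupled assay, with absorbance at 340 nm followed over time at 25°C. Rates were divided by active motor concentration. ATP was varied, with microtubules held at 3 μM. Test compound was 30 μM, or an equal volume of DMSO. Michaelis-Menten fits were weighted by 1/SEM, with n = 5–7 per concentration. kcat and Km are reported as fit ± 95% confidence interval.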

KIF15-N700 = target: T2, KIF15-N700 (Homo sapiens, UniProt Q9NS87); assay: Microtubule binding to coverslip via KIF15 in gliding assay; conditions: 1 min postdrug addition; 24 µM Munesib-1 or 100 µM Fift-IN
T2 sequence (Q9NS87 1-700 limits assumed): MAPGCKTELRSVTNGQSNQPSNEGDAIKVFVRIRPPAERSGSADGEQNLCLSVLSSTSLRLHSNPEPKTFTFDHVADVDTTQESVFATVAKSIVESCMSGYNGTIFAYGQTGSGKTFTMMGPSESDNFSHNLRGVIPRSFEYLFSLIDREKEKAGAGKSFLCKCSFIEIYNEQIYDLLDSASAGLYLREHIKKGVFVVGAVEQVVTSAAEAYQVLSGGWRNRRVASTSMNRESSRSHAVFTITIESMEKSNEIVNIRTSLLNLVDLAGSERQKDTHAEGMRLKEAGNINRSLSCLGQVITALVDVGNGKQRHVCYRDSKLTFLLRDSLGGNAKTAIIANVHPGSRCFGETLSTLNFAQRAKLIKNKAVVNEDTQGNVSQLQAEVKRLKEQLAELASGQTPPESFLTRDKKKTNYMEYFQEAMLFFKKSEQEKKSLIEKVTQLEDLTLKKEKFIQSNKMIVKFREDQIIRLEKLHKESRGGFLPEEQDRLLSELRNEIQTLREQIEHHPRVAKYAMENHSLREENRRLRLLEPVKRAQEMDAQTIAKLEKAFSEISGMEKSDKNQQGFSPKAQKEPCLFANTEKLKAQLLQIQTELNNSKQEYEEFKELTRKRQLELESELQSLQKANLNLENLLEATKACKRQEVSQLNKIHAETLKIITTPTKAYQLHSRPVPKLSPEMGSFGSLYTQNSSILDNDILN
In short: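 During KIF15-N700 gliding assays, microtubules bound to the coverslip were counted immediately before adding drug and after 1 min of incubation. Test compound was 24 µM or 100 µM; DMSO served as control. Results are expressed as the percentage of microtubules remaining bound.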

[2] = target: T3, K560, a truncated form of kinesin-1 (Homo sapiens, UniProt P33176); assay: Microtubule gliding assay, K560; format: biochemical; conditions: 24 µM Munesib-1 or 100 µM Fift-IN
T3 sequence (P33176 1-560 limits assumed): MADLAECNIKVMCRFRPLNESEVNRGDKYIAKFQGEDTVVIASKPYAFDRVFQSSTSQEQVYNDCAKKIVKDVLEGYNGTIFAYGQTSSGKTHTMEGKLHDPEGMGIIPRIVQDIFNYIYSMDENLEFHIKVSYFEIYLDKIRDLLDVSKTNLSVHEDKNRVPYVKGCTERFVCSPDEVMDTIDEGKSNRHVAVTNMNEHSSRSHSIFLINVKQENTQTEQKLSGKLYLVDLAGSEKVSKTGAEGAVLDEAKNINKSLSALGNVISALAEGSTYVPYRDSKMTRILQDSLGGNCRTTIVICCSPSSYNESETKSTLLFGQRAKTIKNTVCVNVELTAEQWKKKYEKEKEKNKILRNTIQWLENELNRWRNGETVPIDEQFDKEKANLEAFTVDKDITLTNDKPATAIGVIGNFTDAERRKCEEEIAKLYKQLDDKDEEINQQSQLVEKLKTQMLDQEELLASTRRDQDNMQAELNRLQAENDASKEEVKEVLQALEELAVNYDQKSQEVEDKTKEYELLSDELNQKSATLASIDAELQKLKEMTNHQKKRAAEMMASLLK
In short: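 Gliding assays with other motors used His6-Eg5, His6-EGFP-HSET or K560 (truncated kinesin-1), with test compound at 24 µM or 100 µM. Frames were captured every 5 s for 1 min at 100×. Velocity was the distance travelled in 1 min, from ≥15 microtubules at each of three locations (n ≥ 50 per slide).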

[3] = Precipitation observed in culture media; format: physicochemical
KIF15-N420 [4] = target: T1, KIF15-N420; assay: Microtubule-dependent steady-state ATPase assay; format: biochemical; conditions: 2 mM ATP; for kcat, microtubule-dependent ATPase: fit ± 95% CI
In short: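 Microtubule-dependent KIF15-N420 ATPase used an NADH-coupled read-out (A340, 25°C), with rates normalised to active motor concentration. ATP was held at 2 mM and microtubules varied over eight concentrations from 0 to 8 μM. Test compound was at 3, 5, 20 or 30 μM, with a DMSO control. Michaelis-Menten fits were weighted by 1/SEM, n = 6–9 per microtubule concentration. kcat and Km are given as fit ± 95% CI.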

RPE-1 cells = assay: Live cell imaging of metaphase duration; format: cell-based, human; conditions: Munesib-1 50 µM, Fift-IN and GW108X 25 µM
HeLa cells = assay: Preanaphase spindle monopolarity, parental HeLa cells; format: cell-based
[5] = test system: HeLa-derived KIRC-2 cells; assay: Preanaphase spindle monopolarity, HeLa-derived KIRC-2 cells; format: cell-based; conditions: same concentrations as in KIRC-1 cells

COC(=O)c1ccc2c(c1)N(C)S(=O)(=O)c1cnc(SC)nc1-2 [Munesib-1, Methyl 6-methyl-2-(methylthio)-6H-benzo[c]pyrimido[4,5-e][1,2]thiazine-8-carboxylate 5,5-dioxide]
kcat, ATP-dependent ATPase (KIF15-N420 [1]): 2.6 ± 0.4 s^–1 | microtubules remaining bound to the coverslip via KIF15 (KIF15-N700): little effect on binding | inhibition of microtubule gliding, K560 [2]: neither substantially inhibited | solubility observation [3]: often precipitated in culture media | kcat, microtubule-dependent ATPase (KIF15-N420 [4]; 3 μM compound): 8.5 ± 1 s^–1 | kcat, microtubule-dependent ATPase (KIF15-N420 [4]; 5 μM compound): 8.2 ± 3 s^–1 | kcat, microtubule-dependent ATPase (KIF15-N420 [4]; 30 μM compound): 11.6 ± 6 s^–1 | mode of inhibition with respect to microtubules (KIF15-N420 [4]): less conclusive | metaphase duration (metaphase plate formation until anaphase onset) (RPE-1 cells): no significant change in metaphase timing | effect on spindle assembly in parental line (HeLa cells): little effect on the parental HeLa line | effect on monopolarity index [5]: failed to substantially increase the monopolarity index
